The target of data set [1] is T1, C-X-C chemokine receptor type 4 (Homo sapiens, UniProt P61073). Description: Inhibition of PE-conjugated-12G5 anti-CXCR4 antibody binding to CXCR4 in human CEM-CCRF cells preincubated for 30 mins followed by antibody addition by FACS Canto II cytofluorometric analysis. The data set is classed as cell-based.
A short description of data set [2]: Drug level in human plasma treated with (4R,7S,10S,13S,16R)-16-amino-7,10-dibenzyl-13-(3-guanidinopropyl)-6,9,12,15-tetraoxo-1,2-dithia-5,8,11,14-tetraazacycloheptadecane-4-carboxylic acid after 2 hrs by ESI-RP-HPLC analysis. The data set is classed as ADME. The essentials:
(§1)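 Peptide (1 mg/mL in water) was mixed 1:1 with prewarmed (37 °C) human plasma diluted to 50% in water. Aliquots were taken at 0, 30, 60, 120 and 180 min and quenched with 1% TFA in acetonitrile. After centrifugation, supernatants were run on C18 HPLC-ESI-MS with a 10–90% ACN gradient (0.1% TFA) over 20 min. Relative levels came from A230 peak integration.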

Data set [3] deals with T1, C-X-C chemokine receptor type 4. Description: Inhibition of GFP-tagged CXCR4 (unknown origin) internalization expressed in human HCT116 cells at 0.1 uM pre-incubated for 45 mins followed by CXCL12 addition measured after 45 mins by alpha-tubulin/alexa fluor594/DAPI staining based confocal microscopic analysis. The data set is classed as cell-based. The settings on record: HCT-116. In outline: (§2)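 HCT116 cells were stably transfected with GFP-CXCR4, grown 1 day on coverslips in DMEM/10% FBS, then equilibrated in DMEM with 0.5% BSA. Cells got peptide (0.1 μM) for 45 min at 37 °C, then CXCL12 for 45 min at 37 °C. They were fixed in 4% formaldehyde, permeabilized with 0.1% Triton, and stained for α-tubulin (Alexa Fluor 594) and DAPI. Confocal microscopy assessed membrane fluorescence and intracellular vesicles.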

Data set [4] in a line: Metabolic stability in human plasma after 180 mins by ESI-RP-HPLC analysis. The data set is classed as ADME, cell-free. As to conditions: 3 h. The essentials:
as §1

The target of data set [5] is T1, C-X-C chemokine receptor type 4. Description: Inhibition of CXCR4 in human serum starved CEM cells assessed as suppression of CXCL12-dependent ERK phosphorylation at 0.001 to 0.1 uM after 2 to 20 mins in presence of CXCL12 by H/E staining based microscopic analysis. The data set is classed as cell-based. As to conditions: CCRF-CEM, in the assay text read “immunoblotting” for “H/E staining based microscopic analysis”. The essentials:
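Serum-starved CEM cells were stimulated with CXCL12 (100 ng/mL) in the presence of peptide. Lysates were made in Hepes pH 7.5/Triton X-100 buffer with protease and phosphatase inhibitors and immunoblotted for p-ERK and ERK2. Induction is the ratio of p-ERK with CXCL12 to p-ERK under serum-free conditions.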
On the technique in general: A western blot detects proteins with antibodies after separation by electrophoresis.

The target is the same in data set [6]. Description: Inhibition of GFP-tagged CXCR4 (unknown origin) internalization expressed in human HCT116 cells assessed as reduction in vesicle size at 0.1 uM pre-incubated for 45 mins followed by CXCL12 addition measured after 45 mins by alpha-tubulin/alexa fluor594/DAPI staining based confocal microscopic analysis. The data set is classed as cell-based. The settings on record: HCT-116. The essentials:
as §2

The target is the same in data set [7]. Description: Inhibition of 12G5 anti-CXCR4 antibody binding to CXCR4 in human HT29 cells preincubated for 30 mins followed by antibody addition by FACS Canto II cytofluorometric analysis. The data set is classed as cell-based, HT-29. (In general: In flow cytometry, cells or beads pass a laser one at a time.)
For data set [8] the target is unchanged. The data set is described as follows: Antagonist activity at CXCR4 in human HT29 cells assessed as suppression of CXCL12 dependent cell migration at 0.0001 to 10 uM in presence of CXCL12 by H/E staining based microscopic analysis. As to conditions: HT-29. The essentials:
(§3)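 Transwell migration assay: inserts with 5 μm pores for CEM cells and 8 μm pores for HT29 cells, membranes precoated with human collagen type I/III and fibronectin (20 μg/mL each). 2 × 10^5 cells went in the upper chamber in medium with 1% BSA plus peptide, and 100 ng/mL CXCL12 in the lower chamber, for 18 h. Migrated cells were H&E-stained and counted in 10 fields. Migration index was taken against BSA-only medium.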

For data set [9] the target is unchanged. Description: Inhibition of CXCR4 in human CEM cells assessed as suppression of CXCL12-dependent cell migration after 18 hrs in presence of CXCL12 by H/E staining based microscopic analysis. As to conditions: CCRF-CEM. In outline:
as §3

A short description of data set [10]: Metabolic stability in human plasma assessed as compound degradation after 60 mins by ESI-RP-HPLC analysis. The settings on record: read-out: Drug degradation. The data set is classed as ADME, cell-free. In outline: as §1
Data set [11] in a line: Drug metabolism in human plasma after 30 mins by ESI-RP-HPLC analysis. The data set is classed as ADME, cell-free. The settings on record: read-out: Drug metabolism.
The nature of data set [12]: Drug metabolism in human plasma assessed as cyclic pentapeptide cyclo[Cys-Arg-Phe-Phe-Cys] metabolite formation after 120 mins by ESI-RP-HPLC analysis. The data set is classed as ADME, cell-free. The settings on record: 2 h. The essentials:
as §1

Calls of active or inactive are those of the source. No cut-off for these calls is given here. Positions of bridges follow the written chain, without caps; N, C: chain ends. Residues, ends and D or L forms follow the SMILES beside them.

T1 sequence (P61073 whole entry): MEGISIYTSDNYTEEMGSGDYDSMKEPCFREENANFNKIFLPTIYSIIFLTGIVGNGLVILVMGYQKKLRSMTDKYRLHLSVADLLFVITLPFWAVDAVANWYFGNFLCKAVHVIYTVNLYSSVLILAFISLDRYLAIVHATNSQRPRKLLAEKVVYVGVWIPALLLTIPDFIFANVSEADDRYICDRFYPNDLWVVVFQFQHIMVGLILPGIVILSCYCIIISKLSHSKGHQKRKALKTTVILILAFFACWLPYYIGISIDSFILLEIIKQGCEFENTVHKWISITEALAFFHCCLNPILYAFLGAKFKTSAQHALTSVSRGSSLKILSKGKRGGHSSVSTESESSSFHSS

By IC50 is commonly meant the midpoint of a concentration-inhibition curve. The compound `CC(=O)N[C@H](CCCNC(=N)N)C(=O)N[C@@H](C)C(=O)N[C@H]1CSSC[C@@H](C(=O)O)NC(=O)[C@H](Cc2ccccc2)NC(=O)[C@H](Cc2ccccc2)NC(=O)[C@H](CCCNC(=N)N)NC1=O` showed an IC50 in data set [1] above 10 µM.

`CC(=O)N[C@@H](CCCNC(=N)N)C(=O)N[C@@H](C)C(=O)N[C@@H]1CSSC[C@@H](C(=O)O)NC(=O)[C@H](Cc2ccccc2)NC(=O)[C@H](C)NC(=O)[C@H](CCCNC(=N)N)NC1=O`: the IC50 in data set [1] was above 10 µM.

For `N=C(N)NCCC[C@@H]1NC(=O)[C@@H](N)CSSC[C@@H](C(=O)O)NC(=O)[C@H](Cc2ccccc2)NC(=O)[C@H](Cc2ccccc2)NC1=O` (H-CRFFC-OH; disulfide 1-5), the Drug uptake entry in data set [2] is given as “Active”.

`CC(=O)N[C@@H](CCCNC(=N)N)C(=O)N[C@@H](C)C(=O)N[C@@H]1CSSC[C@@H](C(=O)O)NC(=O)[C@H](Cc2ccccc2)NC(=O)[C@H](Cc2ccccc2)NC(=O)[C@H](CCCNC(=N)N)NC1=O`: the inhibition result in [3], in [5], in [6], in data set [8] and in data set [9] was “Active” in each case. For the same compound, the Stability entry in data set [4] is given as “Stable”. Moreover, the IC50 in data set [7] amounted to 0.064 µM; in [1], 0.053 µM.

Compound `CC(=O)N[C@@H](CCCNC(=N)N)C(=O)N[C@@H](C)C(=O)N[C@@H]1CSSC[C@@H](C(=O)O)NC(=O)[C@H](Cc2ccccc2)NC(=O)[C@H](Cc2ccccc2)NC(=O)[C@H](C)NC1=O` yielded an IC50 in data set [1] above 10 µM.

On to `CC(=O)N[C@@H](CCCNC(=N)N)C(=O)N[C@@H](C)C(=O)N[C@H]1CSSC[C@@H](C(=O)O)NC(=O)[C@H](Cc2ccccc2)NC(=O)[C@@H](Cc2ccccc2)NC(=O)[C@H](CCCNC(=N)N)NC1=O`, for which the IC50 in data set [1] is above 10 µM.

In data set [1], `CC(=O)N[C@@H](CCCNC(=N)N)C(=O)N[C@H](C)C(=O)N[C@H]1CSSC[C@@H](C(=O)O)NC(=O)[C@H](Cc2ccccc2)NC(=O)[C@H](Cc2ccccc2)NC(=O)[C@H](CCCNC(=N)N)NC1=O` displayed an IC50 above 10 µM.

Turning to `CC(=O)N[C@@H](CCCNC(=N)N)C(=O)N[C@@H](C)C(=O)N[C@H]1CSSC[C@@H](C(N)=O)NC(=O)[C@H](Cc2ccccc2)NC(=O)[C@H](Cc2ccccc2)NC(=O)[C@H](CCCNC(=N)N)NC1=O` (Ac-RACRFFC-NH2; disulfide 3-7), the IC50 in [1] was 1.23 µM.

In the case of `CC(=O)N[C@@H](CCCNC(=N)N)C(=O)N[C@@H](C)C(=O)N[C@H]1CSSC[C@@H](C(=O)O)NC(=O)[C@H](Cc2ccccc2)NC(=O)[C@H](Cc2ccccc2)NC(=O)[C@H](CCCNC(=N)N)NC1=O`, in [4], the Stability entry was “Stable”. This compound yielded an IC50 in data set [1] of 0.131 µM.

`CC(=O)N[C@@H](CCCNC(=N)N)C(=O)N[C@@H](C)C(=O)N[C@H]1CSSC[C@@H](C(=O)O)NC(=O)[C@H](Cc2ccccc2)NC(=O)[C@H](Cc2ccccc2)NC(=O)[C@@H](CCCNC(=N)N)NC1=O` showed a half-inhibitory concentration (IC50) in data set [1] above 10 µM.

As for `CC(=O)N[C@@H](CCCNC(=N)N)C(=O)N[C@@H](C)C(=O)N[C@@H]1CSSC[C@@H](C(=O)O)NC(=O)[C@H](C)NC(=O)[C@H](Cc2ccccc2)NC(=O)[C@H](CCCNC(=N)N)NC1=O`, the IC50 in data set [1] was above 10 µM.

Turning to `CC(=O)N[C@@H](C)C(=O)N[C@@H](C)C(=O)N[C@@H]1CSSC[C@@H](C(=O)O)NC(=O)[C@H](Cc2ccccc2)NC(=O)[C@H](Cc2ccccc2)NC(=O)[C@H](CCCNC(=N)N)NC1=O`, the IC50 in data set [1] is above 10 µM.

On to `C[C@H](NC(=O)[C@@H](N)CCCNC(=N)N)C(=O)N[C@H]1CSSC[C@@H](C(=O)O)NC(=O)[C@H](Cc2ccccc2)NC(=O)[C@H](Cc2ccccc2)NC(=O)[C@H](CCCNC(=N)N)NC1=O` (H-RACRFFC-OH; disulfide 3-7), for which the metabolised at 1 h in data set [10] worked out at 50%. Also, the inhibition result in [3], in [5], in [6], in data set [8] and in data set [9] was “Active” in each case. The metabolised at 0.5 h in [11] turned out to be 30%. For the same compound, the values for the IC50 in [7] and in data set [1] were 5.2 µM and 6.2 µM, respectively. Besides, the Drug metabolism result in data set [12] is reported as “Metabolite_Detected”.

In data set [1], `CC(=O)N[C@@H](CCCNC(=N)N)C(=O)N[C@@H](C)C(=O)N[C@H]1CSSC[C@@H](C(=O)O)NC(=O)[C@@H](Cc2ccccc2)NC(=O)[C@H](Cc2ccccc2)NC(=O)[C@H](CCCNC(=N)N)NC1=O` yielded an IC50 above 10 µM.

Turning to `CC(=O)N[C@@H](CCCNC(=N)N)C(=O)N[C@@H](C)C(=O)N[C@H]1CSSC[C@H](C(=O)O)NC(=O)[C@H](Cc2ccccc2)NC(=O)[C@H](Cc2ccccc2)NC(=O)[C@H](CCCNC(=N)N)NC1=O`, the IC50 in data set [1] is 5.9 µM.

`C[C@H](NC(=O)[C@@H](N)CCCNC(=N)N)C(=O)N[C@H]1CSSC[C@@H](C(N)=O)NC(=O)[C@H](Cc2ccccc2)NC(=O)[C@H](Cc2ccccc2)NC(=O)[C@H](CCCNC(=N)N)NC1=O` (H-RACRFFC-NH2; disulfide 3-7) registered an IC50 in data set [1] of 5.9 µM.
